Calls of active or inactive are those of the source. No cut-off for these calls is given here.
Legend:
U2OS [1] = experiment: Induction of mitochondrial fragmentation in human U2OS cells assessed as puncta-like staining at 30 uM incubated for 20 hrs by Mito Tracker Deep Red dye based CPA assay; format: functional, cell-based
How it was run: (§1)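 Cell Painting: U-2OS were seeded at 1600 cells/well, then dosed 4 h later for 20 h at 37 °C against a matched-% DMSO control. Live cells were stained 30 min with 100 nM MitoTracker Deep Red, then fixed in 3.7% formaldehyde and permeabilized with 0.1% Triton X-100. They were co-stained with phalloidin, concanavalin A, Hoechst, WGA and SYTO 14. Imaging was high-content, run as triplicate plates; features are Z-scores versus DMSO median/MAD.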

U2OS [2] = experiment: Effect on HIF1 signaling in human U2OS cells at 30 uM incubated for 24 hrs by pathway over-representation analysis; format: functional, cell-based
How it was run: (§2)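 U-2OS seeded at 1 × 10⁶ cells in T75 flasks, treated next day for 24 h at 37 °C versus DMSO. Cells were lysed by freeze–thaw, reduced with TCEP at 55 °C, alkylated with iodoacetamide, acetone-precipitated and trypsin-digested. Peptides were TMT-labelled, split into 10 fractions by high-pH C18, then run on nanoHPLC-MS/MS (orbitrap). Biological triplicates, with pathway over-representation analysis.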

U2OS [3] = experiment: Effect on oxidative phosphorylation in human U2OS cells at 30 uM incubated for 24 hrs by pathway over-representation analysis; format: functional, cell-based; how it was run: as §2
U2OS [4] = experiment: Effect on mitochondrial dysfunction in human U2OS cells at 30 uM incubated for 24 hrs by pathway over-representation analysis; format: functional, cell-based; how it was run: as §2
U2OS [5] = experiment: Effect on glycolysis in human U2OS cells assessed as increase in ECAR level at 10 to 30 uM of acute treatment by Seahorse analysis; format: functional, cell-based; conditions: dose 10-30 µM
How it was run: (§3)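 Seahorse XFp Mito Stress Test on U-2OS, 2 × 10⁵ cells per well, seeded overnight. Assay medium was pH 7.4 DMEM with 2 mM GlutaMAX, 1 mM pyruvate and 25 mM glucose. For acute runs, compound was injected after 5 baseline reads, then 10 reads. Otherwise cells were pretreated 24 h. Then oligomycin A, FCCP and rotenone/antimycin A were added. OCR/ECAR were background-subtracted and normalized to the last baseline (100%). Mean ± SD, n = 3.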

U2OS [6] = experiment: Induction of integrated stress response in human U2OS cells assessed as increase ATF4 mRNA level at 30 uM incubated for 24 hrs by RT-qPCR analysis; format: functional, cell-based
How it was run: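 U-2OS at 1 × 10⁵/well in 6-well plates were grown 24 h to ~80% confluence, then treated 24 h versus DMSO. Total RNA (DNase-treated) was reverse-transcribed and ATF4 measured by SYBR Green qPCR. Expression was calculated by ΔΔCt against GAPDH, with DMSO set to 100%. Mean ± SD, n = 3.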

U2OS [7] = experiment: Induction of integrated stress response in human U2OS cells assessed as increase ATF4 level at 30 uM incubated for 24 hrs by Western blot analysis; format: functional, cell-based
How it was run: (§4)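 U-2OS grown to 80% confluence in 6-well plates were treated 24 h at 37 °C versus DMSO. ATF4 was detected by immunoblotting, with vinculin as reference protein.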

U2OS [8] = experiment: Effect on mitochondrial respiration in human U2OS cells assessed as suppression of OCR level at 10 to 30 uM measured after 24 hrs by Seahorse analysis; format: functional, cell-based; conditions: dose 10-30 µM; how it was run: as §3
U2OS [9] = experiment: Effect on mitochondrial membrane potential in human U2OS cells at 30 uM incubated for 24 hrs by TRME staining based analysis; format: functional, cell-based
How it was run: (§5)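 U-2OS (5 × 10³/well) were treated 24 h, then given 20 μM FCCP or 0.5% DMSO controls for 10 min. Cells were stained 30 min at 37 °C with 1 μM TMRE plus Hoechst-33342 in complete DMEM, washed, and imaged live in 0.2% BSA/PBS at 10× (TMRE ex/em 549/575 nm).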

U2OS [10] = experiment: Inhibition of cell confluence in human U2OS cells at 10 to 50 uM measured after 48 hrs by PI/caspase-3/7 Green dye based analysis; format: functional; conditions: dose 10-50 µM
How it was run: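 U-2OS at 5000/well were incubated overnight, then given medium with compound or DMSO plus propidium iodide and CellEvent Caspase-3/7 Green. Cells were imaged hourly for 48 h by live-cell imaging. Phase confluence gave growth; red and green object confluence gave PI-positive cells and caspase-3/7 activity.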

U2OS [11] = experiment: Effect on glycolysis in human U2OS cells assessed as increase in ECAR level at highest concentration measured after 24 hrs by Seahorse analysis; format: functional, cell-based; how it was run: as §3
HEK-293T = experiment: Upregulation of HIF1 level in HEK293T cells transfected with HIF1/luc at 30 uM incubated for 24 hrs by Renilla luciferase base assay; format: functional, cell-based; conditions: Homo sapiens
How it was run: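 HEK293T were co-transfected (Lipofectamine 2000) with a PGK1-HRE-driven destabilized firefly luciferase reporter and constitutive TK-Renilla. Cells were seeded at 2.5 × 10⁴/well, then treated 24 h the next day, with 100 μM CoCl₂ and 10 μM ML228 as controls. Dual-Glo readout: firefly was normalized to Renilla and expressed as fold induction over DMSO.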

U2OS [12] = experiment: Induction of oxidative stress in human U2OS cells assessed as increase in mitochondrial superoxide level at 30 uM incubated for 1 hr by MitoSox Red staining based analysis; format: functional, cell-based
How it was run: (§6)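 U-2OS at 15,000/well were preloaded 30 min with 5 μM MitoSOX Red plus Hoechst in plain DMEM. They were then treated 60 min in complete DMEM, fixed in 0.5% paraformaldehyde, and imaged at 10×. Integrated MitoSOX intensity per cell was normalized to DMSO (0%) and 10 μM CDNB (100%). Mean ± SD, n = 3.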

U2OS [13] = experiment: Effect on mitochondrial respiration in human U2OS cells assessed as suppression of OCR level at 10 to 30 uM of acute treatment by Seahorse analysis; format: functional, cell-based; conditions: dose 10-30 µM; how it was run: as §3
U2OS [14] = experiment: Induction of oxidative stress in human U2OS cells assessed as increase in mitochondrial superoxide level at 10 uM incubated for 1 hr by MitoSox Red staining based analysis; format: functional, cell-based; how it was run: as §6
U2OS [15] = experiment: Effect on HIF1 signaling in human U2OS cells incubated for 24 hrs by pathway over-representation analysis; format: functional, cell-based; how it was run: as §2
U2OS [16] = experiment: Effect on mitochondrial membrane potential in human U2OS cells at 10 uM incubated for 24 hrs by TRME staining based analysis; format: functional, cell-based; how it was run: as §5
U2OS [17] = experiment: Induction of mitochondrial fragmentation in human U2OS cells assessed as puncta-like staining at 10 uM incubated for 20 hrs by Mito Tracker Deep Red dye based CPA assay; format: functional, cell-based; how it was run: as §1
U2OS [18] = experiment: Effect on glucose metabolism in human U2OS cells at 30 uM incubated for 24 hrs by pathway over-representation analysis; format: functional, cell-based; how it was run: as §2
U2OS [19] = experiment: Induction of mitochondrial network fragmentation in human U2OS cells incubated for […] by CellLight Mitochondria-GFP assay; format: functional, cell-based; conditions: dose 30.0 µM
How it was run: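 U-2OS were transduced with CellLight Mitochondria-GFP BacMam 2.0 one day before treatment. 3000 cells/well were seeded in chamber slides. After compound addition, live cells were imaged by confocal microscopy (488/555 nm) continuously over 24 h at 37 °C, 5% CO₂.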

U2OS [20] = experiment: Effect on mitochondrial morphology in human U2OS cells at high concentration incubated for 20 hrs by Mito Tracker Deep Red dye based CPA assay; format: functional, cell-based; how it was run: as §1
U2OS [21] = experiment: Upregulation of EGLN1 expression in human U2OS cells at 10 to 30 uM incubated for 24 hrs by proteome profiling based analysis; format: functional, cell-based; conditions: dose 10-30 µM; how it was run: as §2
U2OS [22] = experiment: Effect on EIF2 level in human U2OS cells at 30 uM incubated for 24 hrs by proteome profiling based analysis; format: functional, cell-based; how it was run: as §2
U2OS [23] = experiment: Effect on mitochondrial respiration in human U2OS cells assessed as suppression of OCR level measured after 24 hrs by Seahorse analysis; format: functional, cell-based; how it was run: as §3
U2OS [24] = experiment: Downregulation of MRPs level in human U2OS cells at 30 uM incubated for 24 hrs by proteome profiling based analysis; format: functional, cell-based; how it was run: as §2
U2OS [25] = experiment: Effect on glycolysis in human U2OS cells at 30 uM incubated for 24 hrs by pathway over-representation analysis; format: functional, cell-based; how it was run: as §2
U2OS [26] = experiment: Upregulation of HK2 expression in human U2OS cells at 10 to 30 uM incubated for 24 hrs by proteome profiling based analysis; format: functional, cell-based; conditions: dose 10-30 µM; how it was run: as §2
U2OS [27] = experiment: Induction of mitochondrial fragmentation in human U2OS cells assessed as puncta-like staining at 30 to 50 uM incubated for 20 hrs by Mito Tracker Deep Red dye based CPA assay; format: functional, cell-based; conditions: dose 30-50 µM; how it was run: as §1
U2OS [28] = experiment: Upregulation of SLC2A1 expression in human U2OS cells at 10 to 30 uM incubated for 24 hrs by proteome profiling based analysis; format: functional, cell-based; conditions: dose 10-30 µM; how it was run: as §2
U2OS [29] = experiment: Effect on mitochondrial respiration in human U2OS cells assessed as suppression of OCR level at 30 uM measured after 24 hrs by Seahorse analysis relative to control; format: functional; how it was run: as §3
U2OS [30] = experiment: Downregulation of […] level in human U2OS cells at 10 to 30 uM incubated for 24 hrs by proteome profiling based analysis; format: functional, cell-based; conditions: dose 10-30 µM; how it was run: as §2
U2OS [31] = experiment: Upregulation of HMOX1 expression in human U2OS cells at 30 uM incubated for 24 hrs by proteome profiling based analysis; format: functional, cell-based; how it was run: as §2
U2OS [32] = experiment: Induction of integrated stress response in human U2OS cells assessed as increase ATF4 level at 50 uM incubated for 24 hrs by Western blot analysis; format: functional, cell-based; how it was run: as §4

SMILES | Activity (U2OS [2]) | Activity (U2OS [3]) | Activity (U2OS [4]) | Activity (U2OS [5]) | Activity (U2OS [6]) | Activity (U2OS [7]) | Activity (U2OS [8]) | Activity (U2OS [9]) | inhibition (U2OS [10]) | Activity (U2OS [11]) | Activity (HEK-293T) | Activity (U2OS [12]) | Activity (U2OS [13]) | further results
Cc1cccc(-c2[nH]c(C(C)(C)C)nc2-c2ccc3nccnc3c2)n1 | inactive | Active | Active | inactive | Active | Active | Active | inactive | inactive | Active | Active | Active | inactive | Activity (U2OS [1]): Active
COc1cc(OC)c2c(c1Cl)OC1(CCC3(CC1C)OCCc1c3c3cc(C)ccc3n1Cc1ccccc1)C2=O (centres undefined) | – | Active | Active | inactive | Active | Active | Active | – | inactive | Active | – | – | inactive | Activity (U2OS [14]): Active; Activity (U2OS [15]): inactive; Activity (U2OS [16]): inactive; Activity (U2OS [17]): Active
Cc1cc(C2CCCCC2)n(O)c(=O)c1 [CICLOPIROX] | Active | Active | Active | inactive | Active | Active | – | inactive | inactive | Active | Active | Active | inactive | Activity (U2OS [18]): Active; Activity (U2OS [19]): Dose-Dependent Effect; Activity (U2OS [20]): Active; Activity (U2OS [21]): Active; Activity (U2OS [22]): Active; Activity (U2OS [23]): Dose-Dependent Effect; Activity (U2OS [24]): Active; Activity (U2OS [25]): Active; Activity (U2OS [26]): Active; Activity (U2OS [27]): Active; Activity (U2OS [28]): Active; Activity (U2OS [29]): ~100%; Activity (U2OS [30]): Active; Activity (U2OS [31]): Active
CC(=O)N(O)CCCCCNC(=O)CCC(=O)N(O)CCCCCNC(=O)CCC(=O)N(O)CCCCCN | – | – | – | – | – | – | – | – | – | – | – | – | – | Activity (U2OS [32]): inactive

From ChEMBL document CHEMBL5550188, “Detection of a Mitochondrial Fragmentation and Integrated Stress Response Using the Cell Painting Assay” (2024)
